The list is not random: actives were taken first. Their share in the collection is about 3.5%.
MrgX1 ag: agonists of human MrgX1 receptor | MrgX1-HEK293 cells, Fluo-4 calcium fluorescence, agonist mode; hits give high values | B-score at 10 µM | 310,000 tested, 0.44% active;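 active means calcium response B-score plate-corrected fluorescence ratio at least 3 library SD, with starting fluorescence B-score inside 5 SD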
Target sequence (Q96LB2 whole entry, looked up): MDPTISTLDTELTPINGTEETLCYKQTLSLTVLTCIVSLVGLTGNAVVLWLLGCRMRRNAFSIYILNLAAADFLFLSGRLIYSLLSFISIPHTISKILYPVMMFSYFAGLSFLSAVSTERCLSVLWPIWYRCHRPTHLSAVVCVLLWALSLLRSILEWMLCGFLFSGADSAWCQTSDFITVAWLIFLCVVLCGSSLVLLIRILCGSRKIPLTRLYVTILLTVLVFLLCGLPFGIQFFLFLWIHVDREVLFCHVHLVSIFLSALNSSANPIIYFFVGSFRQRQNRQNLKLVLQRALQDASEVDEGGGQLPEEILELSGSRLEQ
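Test system: HEK293 cells stably expressing human MrgX1 receptor; amount: 15,000 cells per well; doses: compound delivered in addition one of three; times: overnight plating before 1 h dye loading; detection: Fluo-4 NW calcium-flux fluorescence, kinetic read; read-out basis: B-scored fluorescence response ratio; controls: positive and negative controls per plate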
RGS4 block: inhibitors of human RGS4 | P49798 | HEK293 M3R/RGS4 inducible, Fluo-4 calcium flux; hits give high values; triggered by carbachol at its EC20 | B-score at 10 µM | 310,000 tested, 0.45% active;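 active means B-score, a plate-corrected calcium signal, over three deviations above library mean, with baseline fluorescence within five deviations of library mean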;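 further: RGS4 expression induced by doxycycline in cells with stable M3 receptor; B-score is computed from the integrated fluorescence ratio over baseline after carbachol; higher B-score means a larger calcium signal and so more RGS4 inhibition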
Target sequence (P49798 whole entry, looked up): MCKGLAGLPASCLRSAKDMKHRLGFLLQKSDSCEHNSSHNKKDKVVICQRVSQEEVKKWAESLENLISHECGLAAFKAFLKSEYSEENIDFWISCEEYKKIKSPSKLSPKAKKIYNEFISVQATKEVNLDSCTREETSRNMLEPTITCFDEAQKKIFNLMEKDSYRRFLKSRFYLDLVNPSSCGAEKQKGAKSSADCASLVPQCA
MrgX1 antag: blocks BAM8-22 activation of human MrgX1 receptor; Q96LB2; MRGX1-HEK293 calcium flux, Fluo-4, BAM8-22 antagonism; hits give low values; B-score at 10 µM; 310,000 tested, 1.3% active; AID 588676;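 active means calcium-response B-score plate-corrected more than 3 library SD below zero, starting fluorescence within 5 deviations, no agonist response on first addition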;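 further: peak minus trough fluorescence over baseline after final BAM8-22 challenge near maximal dose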
MrgX1 PAM: human MrgX1 positive allosteric modulation, primary screen | Q96LB2 | MrgX1-HEK293, Fluo-4 calcium flux, FDSS; hits give high values | B-score at 10 µM | 310,000 tested, 0.63% active;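 active means plate-corrected calcium response at least 3 library SD above typical, normal starting fluorescence, not activating the receptor alone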;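 further: compound read alongside a low EC10 to EC30 dose of BAM8-22 agonist; peak minus trough fluorescence over baseline measured at the second addition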
RGS4 act: potentiators or activators of RGS4. HEK293 M3R/inducible RGS4, carbachol calcium flux Fluo4; hits give low values. B-score at 10 µM. 310,000 tested, 0.92% active;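 active means B-score of the integrated calcium signal more than 4 SD below the library mean, with starting fluorescence not abnormally high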;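 further: negative B-score means reduced calcium response which marks RGS4 activation or potentiation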
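Assay system: HEK293 FlpIn-TREx cells, stable M3R, doxycycline-inducible RGS4 / Probe or stimulus: carbachol, ECmax concentration / Times: overnight RGS4 induction, 30 min dye load 37 °C, 20 min compound RT / Signal: kinetic calcium fluorescence imaging with Fluo4-AM dye, 2 µM / Measure: Agonist-evoked peak-minus-minimum fluorescence over baseline, integrated ratio, B score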
* = called active by the depositor; i = inactive; x = not tested or not shown.

SMILES	MrgX1 ag	RGS4 block	MrgX1 antag	MrgX1 PAM	RGS4 act
O=C(Oc1cccc2cccnc12)c1cccc(N2C(=O)C3C4CCC(C4)C3C2=O)c1 (stereo not drawn)	i	5.97*	i	i	i
Cc1nn(Cc2ccccc2Cl)c(C)c1NC(=O)/C=C/c1cnn(C)c1	i	i	-4.57*	i	i
O=C(O)c1cc(Cl)c(Cl)cc1C(=O)Nc1cccc2cccnc12	i	i	i	i	i
CCN(CC(=O)Nc1ccccc1C(F)(F)F)C(=O)CCOc1ccc(C)cc1	i	i	i	i	i
Cc1cccc(NC(=S)N(Cc2cccs2)Cc2cc3cc(C)cc(C)c3[nH]c2=O)c1	i	i	-5.45*	i	i
COc1ccc(C2(C)NC(=O)N(CC(=O)Nc3ccc(C)cc3Br)C2=O)cc1OC (stereo not drawn)	i	i	i	i	i
CCOC(=O)C(CN1CCCC1)c1ccccc1 (stereo not drawn)	i	i	i	i	i
CC1(C)C(=O)OC(c2cccn2-c2ccc([N+](=O)[O-])cc2)C(C)(C)C1=O (stereo not drawn)	i	i	-5.05*	i	i
COc1cccc(/C=N/Nc2nc3ccccc3n3cnnc23)c1O	i	i	i	i	-7.11*
CC(C)(C)C(=O)Nc1nnc(SCC(=O)NC2CCCC2)s1	i	i	i	i	i
Cc1cc(C(=O)CCC(=O)NC(C)c2ccc(S(N)(=O)=O)cc2)c(C)s1 (stereo not drawn)	i	i	i	i	i
COc1ccc(N2CC(C(=O)Nc3nnc(SCC(=O)N4CCOCC4)s3)CC2=O)cc1 (stereo not drawn)	i	i	i	i	i
Cc1cc(C)cc(N2CC(C(=O)NC3CCCCC3)CC2=O)c1 (stereo not drawn)	i	i	i	i	i
CN(C)/C=C(\C#N)c1nc2ccccc2[nH]1	i	i	i	i	i
CN(C)c1ccc(-c2sc(Nc3ccccc3)n[n+]2-c2ccc(F)cc2)cc1	46.7*	i	i	i	i
Cc1c(Br)c([N+](=O)[O-])nn1CC(=O)NCc1cccs1	i	i	-4.8*	i	i
CCO[C@H]1OC(C(=O)NCc2ccccc2)=C[C@@H](c2cn(C(C)=O)c3ccccc23)[C@@H]1CCCO	i	i	i	i	i
Cc1ccccc1OCc1nnc(SCC(=O)O)n1-c1cccc(Cl)c1	i	i	i	i	i
Cc1ccc(N=Nc2c(N)n[nH]c2N)cc1	i	i	i	i	i
CCCCNC(=S)N/N=C1\C(=O)c2cccc3cccc1c23	i	i	i	i	i
Cc1ccc(/C=C2\S/C(=N/S(=O)(=O)c3cccs3)NC2=O)cc1	i	i	i	14.1*	i
O=C(CCSc1ccc(Cl)cc1)N1CCN(c2ccc(O)cc2)CC1	i	i	i	i	-7.16*
C=CCN1C(=O)N/C(=C/c2ccc(N3CCOCC3)o2)C1=O	i	i	-5.1*	i	i
CCOC(=O)c1ccc(NC(=S)NNC(=O)COC)cc1	i	i	-7.88*	i	i
Cc1ccc(OCCn2c(=O)n(C)c3ccccc32)cc1	i	i	i	i	-7.18*
SMILES	MrgX1 ag	RGS4 block	MrgX1 antag	MrgX1 PAM	RGS4 act
O=C(O)c1ccc(N2N=C(c3ccccc3)CC2c2ccccc2)cc1 (stereo not drawn)	i	i	i	i	i
O=S(=O)(Nc1ccc(O)c2ccccc12)c1ccc(F)cc1	i	i	i	i	i
COc1ccc(NC(=O)CSCC(=O)N(C)CCOc2ccc(Cl)cc2)cc1	i	i	i	i	i
C=CCn1c(SCCOc2ccccc2)nnc1C(C)NC(=O)c1ccccc1 (stereo not drawn)	i	i	i	i	i
COc1ccc(CCC(=O)Nc2ccc3c(c2)OCO3)cc1	i	i	i	i	i
CC1(C)C2CCC(C2)C1(C)NC(=O)CN1CCCC1 (stereo not drawn)	i	i	i	i	i
CSc1ccc(C2C(C(=O)c3ccco3)=C(O)C(=O)N2c2nnc(SC)s2)cc1 (stereo not drawn)	i	i	-5.44*	i	i
COc1ccc(C(=O)C2CCCN(S(=O)(=O)C(C)C)C2)c(C)c1 (stereo not drawn)	i	i	i	i	-7.56*
S=C(NCCc1ccccc1)NN=C1CCCCCC1	i	i	i	7.41*	i
COc1cc(OC)c(OC)cc1/C=C/C(=O)c1ccc(NS(=O)(=O)c2ccc(C)cc2)cc1	i	i	-4.8*	i	i
COc1ccccc1C(=O)Nc1ccccc1N1CCN(C(=O)c2ccc(Cl)cc2)CC1	i	i	i	i	i
O=C1CC(c2ccccc2)CC(O)=C1C=NCc1ccncc1 (stereo not drawn)	i	i	-6.4*	i	i
CCOC(=O)c1c(NC(=O)CC2SC(N)=NC2=O)sc2c1CCC(C)C2 (stereo not drawn)	i	i	i	i	i
CCC(C)N(C(=O)Cn1nnc(-c2ccc(F)cc2)n1)C1CCS(=O)(=O)C1 (stereo not drawn)	i	i	i	i	i
Cc1ccc(C)c(N2CCN(C(=O)CCCN3C(=S)NC(C)(C)CC3C)CC2)c1 (stereo not drawn)	i	i	-4.62*	i	i
C/C(CC(=O)Nc1cccc(F)c1)=N\NC(=O)c1ccncc1	i	i	i	i	i
O=C1S/C(=C/c2ccc(N3CCOCC3)o2)C(=O)N1Cc1ccc(F)cc1	46*	i	i	i	i
O=C(OCn1nnc2ccccc2c1=O)c1ccc(O)cc1	i	i	i	12.2*	i
CCOc1ccc(N(CC(=O)NC2CCCCC2)C(=O)Cn2nnc(-c3ccc(C)o3)n2)cc1	x	i	x	x	i
Cc1cc(NC(=O)CSc2nc(-c3ccccc3)nc3c2c(=O)n(C)c(=O)n3C)no1	i	i	i	i	i
O=C(NC1CCN(C(=O)c2ccccc2Br)CC1)c1ccccc1	i	i	i	i	i
CCCC(C)NC(=S)Nc1cc(C)cc(C)c1 (stereo not drawn)	i	i	i	i	i
Cc1ccccc1NC(=O)C1c2ccccc2Oc2ccccc21	i	i	i	i	i
O=C(CN1C(=O)S/C(=C/c2ccc(N3CCOCC3)cc2)C1=O)N1CCOCC1	i	i	i	i	-7.24*
COc1ccc(-c2nn(-c3ccccc3)cc2/C=N/NC(=O)c2cccc(S(=O)(=O)Nc3ccccc3Cl)c2)cc1	i	i	-5*	i	i
COc1cc(/C=C(\C#N)c2nc(-c3cc4ccccc4oc3=O)cs2)ccc1O	i	i	-9.19*	i	i
